Common to all, as to assay: cell viability loss in multiple lines – CellTiter-Glo ATP luminescence, multiple timepoints, mechanism study for HRAS target identification project, profiling panel (AID 652139)
Common to all, as to conditions: Cancer/normal cell panel viability
Background: In ATP-based viability assays light output follows the ATP content of the culture.

One assay concerns CCRF-CEM. The procedure, abridged:
(§1)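 Test system: human tumour lines plus mouse C2C12 and HUVEC; Timing: overnight preculture, multiple exposures incl. 24, 48 h, all 37 °C; Plate: separate assay plate for each exposure timepoint; Technique: CellTiter-Glo luminescence measuring cellular ATP.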

For a further assay, the system named is HT-29. The procedure, abridged:
as §1

The next assay relates to HUVEC. The method in brief:
as §1

The next assay relates to LOX-IMVI. The method in brief: as §1
In the next assay the test system is SNB-75. The procedure, abridged:
as §1

For a further assay, the system named is SR. The procedure, abridged:
as §1

For another assay, the system named is U-251. The method in brief: as §1
The test system of the next assay is C2C12. The procedure, abridged: as §1
In another assay the test system is HeLA. The method in brief: as §1
The next assay deals with SNB-19. The method in brief:
as §1

Results filed as inconclusive are left out. Active and inactive are the calls of the source. How the calls were made is not given here.

Broadly, the AC50 is the concentration at which the activity in the assay is half-maximal. In the case of `Cc1onc(C(=O)N2CCN(C(c3ccc(Cl)cc3)c3ccc(Cl)cc3)CC2)c1[N+](=O)[O-]`, the half-maximal activity concentration (AC50) in the assay on CCRF-CEM is 207 nM; in the assay with HT-29, 963 nM; in the assay on LOX-IMVI, 103 nM; with SNB-75, 687 nM; in the assay on SR it was 142 nM; in the assay on U-251, > 70000 nM (inactive). The outcome in the assay on HUVEC was inactive.

Turning to `Cc1onc(C(=O)N2CCN(C(c3ccncc3)c3ccncc3)CC2)c1[N+](=O)[O-]`, the outcome with C2C12, in the assay with CCRF-CEM, in the assay with HT-29, in the assay with HUVEC, with HeLA and with LOX-IMVI was inactive. In addition, the outcome in the assay with SNB-19, with SNB-75, with SR and in the assay with U-251 was inactive.

With `CC(C)(C)OC(=O)NCCOCCOCCOc1ccc(N(C(=O)CCl)C(C(=O)NCCc2ccccc2)c2cccs2)cc1Cl` (centres undefined), the AC50 was 442 nM in the assay on C2C12; 140 nM in the assay on CCRF-CEM; 457 nM in the assay on HT-29; 13.7 µM in the assay with HUVEC; 650 nM in the assay on HeLA; 83.4 nM in the assay with LOX-IMVI. The AC50 in the assay with SNB-19 was 1720 nM; with SNB-75 it was 686 nM; in the assay on SR, 95.1 nM; in the assay on U-251, 1350 nM.

On to `C#CCCCC(=O)NCCOCCOCCOc1ccc(N(C(=O)CCl)C(C(=O)NCCc2ccccc2)c2cccs2)cc1Cl` (centres undefined), for which the AC50 was 5420 nM with C2C12; 1340 nM in the assay on CCRF-CEM; 2860 nM in the assay on HT-29; 4490 nM in the assay with HeLA; 421 nM with LOX-IMVI; 4450 nM in the assay on SNB-19. Further, the concentration at half-maximal activity (AC50) in the assay on SNB-75 is 3560 nM; with SR it was 885 nM; with U-251 it was 6810 nM.

`COc1ccc(N(C(=O)CCl)C(C(=O)NCCc2ccccc2)c2cccs2)cc1Cl` (centres undefined): the AC50 in the assay on C2C12 is 842 nM; in the assay on CCRF-CEM, 119 nM; with HT-29, 162 nM; in the assay with HUVEC it was 8.94 µM; with HeLA, 547 nM; in the assay on LOX-IMVI, 40.5 nM. The AC50 in the assay with SNB-19 was 1170 nM; with SNB-75 it was 286 nM; with SR, 61.8 nM; in the assay on U-251, 896 nM.

Turning to `COC(=O)c1ccc([C@@H]2c3[nH]c4ccccc4c3C[C@@H](C(=O)OC)N2C(=O)CCl)cc1`, the concentration at half-maximal activity (AC50) is 101 nM with C2C12; 82.8 nM with CCRF-CEM; 177 nM in the assay on HT-29; 573 nM in the assay on HeLA; 31 nM in the assay on LOX-IMVI; 355 nM in the assay with SNB-75. Also, the AC50 was 32.9 nM in the assay with SR and 1060 nM with U-251.

Regarding `CCC(=O)N(c1ccc(OC)c(Cl)c1)C(C(=O)NCCc1ccccc1)c1cccs1` (centres undefined), the AC50 with HT-29 and in the assay on HeLA was > 70000 nM (inactive) in each case. For the same compound, the outcome with LOX-IMVI, in the assay with SNB-19 and in the assay with U-251 was inactive.

The values above are taken from PubChem BioAssay AID652139 (Broad Institute, 2013).
